Source: PubChem (several laboratories)
Calb FLC = C. albicans growth inhibition with fluconazole, primary screen, CaCi-2 strain, Alamar Blue fluorescence. growth inhibition, % (no concentration beside the values). AID 1979, 2009. C. albicans CaCi-2 (fluconazole-resistant clinical isolate) + fluconazole, 48 h. 300,000 tested, 0.57% active;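 active = growth inhibition above about 58% in most replicates, limit read from the data, passing the limit was not always enough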;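 note: all wells also contain fluconazole at 8 µg/ml as a sub-toxic cotreatment; 0% = median of DMSO wells and 100% = median of geldanamycin control wells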
NLRP3 yeast inh = NALP3 inflammasome inhibitors in reconstituted yeast, primary screen, luminescence, uHTS | Yeast reconstituted NLRP3/ASC/caspase-1, beta-gal luminescence, 24 h | inhibition, % at 10 µM | 330,000 tested, 0.39% active | AID 2825, 2010;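 active = inhibition of 50% or more; inactive = inhibition below 50%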;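 note: plate controls were induced DMSO wells for no effect and uninduced yeast grown without galactose for full effect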
ATG4B inhibitor = ATG4B protease inhibitors, primary screen, biochemical, fluorescence, uHTS; 340,000 tested, 0.51% active; AID 504462, 2011; ATG4B cleavage of LC3-PLA2, NBD-HPC fluorescence, 1 h; Cysteine protease ATG4B (Homo sapiens), Q9Y4P1; inhibition, % at 8.33 µM; in the data active = inhibition above about 40%
ALR inh = inhibitors of human ALR sulfhydryl oxidase, primary screen, biochemical, H2O2 detection, HRP-luminol luminescence, single point; FAD-linked sulfhydryl oxidase ALR (Homo sapiens), P55789; purified ALR, DTT oxidation; inhibition, % (no concentration beside the values); 290,000 tested, 3.8% active;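 active = mean replicate inhibition above about 79%, with every replicate also reaching it, limit read from the data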
NALP1 yeast inh = NALP1 inflammasome inhibitors in reconstituted yeast, colorimetric, S. cerevisiae, triplicate retest; S. cerevisiae NALP1/ASC/caspase-1 growth, X-gal OD620, 72 h; 280,000 tested, 0.61% active; AID 2071, 2009; inhibition, % at 10 µM; in the data active = inhibition mostly above about 24%, no sharp cut-off; inactive = mostly below about 32%
UCH37 inh = inhibitors of human UCH37 deubiquitinase, primary screen, biochemical, Ub-AMC cleavage, fluorescence; purified proteasome/UCH37; inhibition, % (concentration not given with the values); 330,000 tested, 0.33% active;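 active = mean inhibition over replicate wells above about 20%, limit read from the data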;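 note: 0% = compound-free wells with enzyme and 100% = wells lacking proteasome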
Target sequence (Q9Y5K5 whole entry, looked up): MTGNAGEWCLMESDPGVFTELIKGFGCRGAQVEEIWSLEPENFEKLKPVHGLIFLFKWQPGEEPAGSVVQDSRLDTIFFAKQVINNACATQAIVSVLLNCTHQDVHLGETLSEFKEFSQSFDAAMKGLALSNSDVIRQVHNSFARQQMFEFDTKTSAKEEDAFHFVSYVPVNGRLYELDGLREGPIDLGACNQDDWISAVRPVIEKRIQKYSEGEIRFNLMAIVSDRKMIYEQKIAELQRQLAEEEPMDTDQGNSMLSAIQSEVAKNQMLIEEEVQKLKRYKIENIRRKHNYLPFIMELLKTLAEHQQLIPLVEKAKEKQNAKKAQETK
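Test system – human UCH37 enzyme supplied as purified proteasome complex · Incubation – 30 min preincubation with enzyme, 25 min cleavage at room temperature · Detection – AMC fluorescence from Ub-AMC cleavage, excitation 355 nm, emission 460 nm · Benchmarks – no-proteasome wells (full inhibition) and compound-free wells (no inhibition)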
Active calls of the source: *. Rows were chosen to be rich in hits. Some 4.8% of all compounds tested hit in one or more screens of this group.

Screening COc1cc(/C(C)=N/NC(=O)CN2CCN(S(=O)(=O)c3ccc(C)cc3)CC2)ccc1O returned Calb FLC 6.0, NLRP3 yeast inh -6.5, ATG4B inhibitor -0.9, ALR inh 98.3* and NALP1 yeast inh 9.5.
Screening COc1ccc(-n2cc(-c3ccc(C)cc3)[n+]3c2SCC3)cc1 returned Calb FLC 107.0*, NLRP3 yeast inh 8.4, ATG4B inhibitor -4.8, ALR inh 1.3, NALP1 yeast inh 25.6 and UCH37 inh 34.6*.
For CN(C)CCCN(CCCNC(=O)C=NO)Cc1ccccc1 the results were UCH37 inh 6.4.
For COc1ccc(N2C(=O)CSC2c2ccccc2)cc1 (centres undefined) the results were Calb FLC -3.2, NLRP3 yeast inh -2.4, ATG4B inhibitor -1.1, ALR inh 97.3*, NALP1 yeast inh 0.2 and UCH37 inh 2.7.
For O=[N+]([O-])c1ccc(C=NNc2nc3ccccc3o2)cc1 the results were UCH37 inh 0.2.
CCc1nc(NCc2ccco2)c2oc3ccccc3c2n1 was read as Calb FLC 9.8, NLRP3 yeast inh 19.6, ATG4B inhibitor 1.9, ALR inh 88.0*, NALP1 yeast inh 9.0 and UCH37 inh 0.7.
`COc1ccc(Oc2c(C)nc(SCC(=O)c3ccc(Cl)cc3)[nH]c2=O)cc1` gave Calb FLC -5.0, NLRP3 yeast inh 8.3, ATG4B inhibitor 10.1, ALR inh 88.4* and UCH37 inh 2.3.
CCc1c(C)c2cc(Cl)c(O)c(CN3CCCCC3)c2oc1=O was read as Calb FLC 10.1, NLRP3 yeast inh 7.5, ATG4B inhibitor 7.6, ALR inh 98.3*, NALP1 yeast inh -2.1 and UCH37 inh inactive.
COc1ccc(-c2nc3n(n2)C(c2ccccc2)C2=C(CCCC2=O)N3)cc1OC (centres undefined) was read as Calb FLC -19.9, NLRP3 yeast inh 11.5, ATG4B inhibitor -5.0, ALR inh 96.7*, NALP1 yeast inh 36.9 and UCH37 inh -2.0.
For COc1cc(C=NNc2nn3cnnc3c3ccccc23)cc(OC)c1OC the results were UCH37 inh -0.1.
`CCNC(=S)Nc1ccc(Cl)cc1` gave Calb FLC -6.0, NLRP3 yeast inh -11.1, ATG4B inhibitor -4.4, ALR inh -3.8, NALP1 yeast inh 21.6 and UCH37 inh -0.6.
`NC(=S)N/N=C/c1c[nH]c2ccccc12` gave Calb FLC 5.7, NLRP3 yeast inh 23.6, ATG4B inhibitor -4.2 and ALR inh 98.8*.
`CC(C)C(=O)n1nc(-c2cccnc2)nc1NCc1ccc(F)cc1` gave Calb FLC 3.2, NLRP3 yeast inh -4.6, ATG4B inhibitor 0.1, ALR inh 97.3*, NALP1 yeast inh 1.7 and UCH37 inh 1.1.
For COc1ccc(N2Nc3n[nH]c(N)c3N2)cc1 the results were Calb FLC 29.6, NLRP3 yeast inh 20.0, ATG4B inhibitor -14.7, ALR inh 98.6*, NALP1 yeast inh -20.2 and UCH37 inh 10.1.
CC(=O)NN=Cc1c(C)[nH]n(-c2ccccc2)c1=O was read as UCH37 inh 2.8.
Screening CCN1CCC(N2CCN(c3ccc(F)cc3)CC2)CC1 returned Calb FLC -1.0, NLRP3 yeast inh 14.5, ATG4B inhibitor -6.2, ALR inh 97.3*, NALP1 yeast inh -3.2 and UCH37 inh 3.6.
